What is called IC50 is the concentration that inhibits the measured activity by half. Usually inhibition in vivo stands for the change of the read-out against control, counted positive when it falls.

Molecules are shown by their SMILES. Active and inactive are the calls of the source. No cut-off for these calls is given here. A value given as a limit tells only on which side of the number the result lay.

The text below walks through data of ChEMBL document CHEMBL1255207, “Pyrazolobenzodiazepines: part I. Synthesis and SAR of a potent class of kinase inhibitors” (Bioorg Med Chem Lett, 2010).

Data set [1] deals with Cyclin-dependent kinase 2/cyclin E (Homo sapiens, UniProt P24941). Description: Inhibition of CDK2-cyclin E. The class given is protein-complex assay. The procedure, abridged:
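CDK2 was paired with cyclin E1. IC50 came from at least two replicates at each concentration.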

For data set [2], the system named is SW480. Description: Cytotoxicity against human SW480 cells by MTT assay. The class given is functional, cell-based. The gist of the method:
(§1)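 Antiproliferative IC50 was measured in human tumor lines: H460a (lung), HCT116, RKO and SW480 (colon), and MDA-MB435 (breast). Values are the mean of duplicate wells.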

For data set [3], the target named is CDK4-cyclin D1 (Homo sapiens). Description: Inhibition of CDK4-cyclin D1.
The subject of data set [4] is CDK1-cyclin B (Homo sapiens). Description: Inhibition of CDK1-cyclin B.
Data set [5] can be described thus: Inhibition of FGFR.
The target of data set [6] is Epidermal growth factor receptor (Homo sapiens, UniProt P00533). Description: Inhibition of EGFR.
Epidermal growth factor receptor, sequence (P00533 whole entry): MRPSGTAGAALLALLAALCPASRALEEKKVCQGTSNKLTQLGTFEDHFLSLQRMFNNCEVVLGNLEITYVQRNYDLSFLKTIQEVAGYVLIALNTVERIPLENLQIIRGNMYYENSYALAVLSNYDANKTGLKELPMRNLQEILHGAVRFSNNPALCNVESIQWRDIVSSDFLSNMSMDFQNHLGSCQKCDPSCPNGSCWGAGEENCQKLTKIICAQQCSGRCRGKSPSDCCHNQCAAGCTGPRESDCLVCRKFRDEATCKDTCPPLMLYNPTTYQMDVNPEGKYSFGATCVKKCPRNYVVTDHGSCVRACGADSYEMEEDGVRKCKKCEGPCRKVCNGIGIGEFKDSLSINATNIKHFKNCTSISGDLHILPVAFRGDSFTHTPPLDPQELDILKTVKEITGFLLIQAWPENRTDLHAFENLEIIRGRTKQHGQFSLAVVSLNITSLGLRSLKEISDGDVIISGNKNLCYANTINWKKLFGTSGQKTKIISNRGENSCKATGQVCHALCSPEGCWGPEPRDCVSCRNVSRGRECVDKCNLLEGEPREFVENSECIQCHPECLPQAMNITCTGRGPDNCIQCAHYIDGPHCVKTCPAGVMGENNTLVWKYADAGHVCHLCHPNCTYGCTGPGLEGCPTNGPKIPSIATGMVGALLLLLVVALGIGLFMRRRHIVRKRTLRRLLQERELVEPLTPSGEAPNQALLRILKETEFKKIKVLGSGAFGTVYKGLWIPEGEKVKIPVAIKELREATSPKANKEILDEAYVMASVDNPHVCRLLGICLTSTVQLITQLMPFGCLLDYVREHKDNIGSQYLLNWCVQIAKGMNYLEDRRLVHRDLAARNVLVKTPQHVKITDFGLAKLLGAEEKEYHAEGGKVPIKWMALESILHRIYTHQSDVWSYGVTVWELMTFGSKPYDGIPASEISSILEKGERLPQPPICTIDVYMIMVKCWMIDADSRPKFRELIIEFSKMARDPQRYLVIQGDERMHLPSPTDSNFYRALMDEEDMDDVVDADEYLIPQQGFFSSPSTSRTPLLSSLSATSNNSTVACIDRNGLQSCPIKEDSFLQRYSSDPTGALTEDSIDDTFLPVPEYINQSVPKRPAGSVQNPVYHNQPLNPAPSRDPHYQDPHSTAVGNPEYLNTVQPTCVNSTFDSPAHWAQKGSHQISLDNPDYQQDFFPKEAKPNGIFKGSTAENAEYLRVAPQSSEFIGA
For a further data set, the target named is Focal adhesion kinase 1 (Homo sapiens, UniProt Q05397). The experiment in a line: Inhibition of FAK.
Focal adhesion kinase 1, sequence (Q05397 whole entry): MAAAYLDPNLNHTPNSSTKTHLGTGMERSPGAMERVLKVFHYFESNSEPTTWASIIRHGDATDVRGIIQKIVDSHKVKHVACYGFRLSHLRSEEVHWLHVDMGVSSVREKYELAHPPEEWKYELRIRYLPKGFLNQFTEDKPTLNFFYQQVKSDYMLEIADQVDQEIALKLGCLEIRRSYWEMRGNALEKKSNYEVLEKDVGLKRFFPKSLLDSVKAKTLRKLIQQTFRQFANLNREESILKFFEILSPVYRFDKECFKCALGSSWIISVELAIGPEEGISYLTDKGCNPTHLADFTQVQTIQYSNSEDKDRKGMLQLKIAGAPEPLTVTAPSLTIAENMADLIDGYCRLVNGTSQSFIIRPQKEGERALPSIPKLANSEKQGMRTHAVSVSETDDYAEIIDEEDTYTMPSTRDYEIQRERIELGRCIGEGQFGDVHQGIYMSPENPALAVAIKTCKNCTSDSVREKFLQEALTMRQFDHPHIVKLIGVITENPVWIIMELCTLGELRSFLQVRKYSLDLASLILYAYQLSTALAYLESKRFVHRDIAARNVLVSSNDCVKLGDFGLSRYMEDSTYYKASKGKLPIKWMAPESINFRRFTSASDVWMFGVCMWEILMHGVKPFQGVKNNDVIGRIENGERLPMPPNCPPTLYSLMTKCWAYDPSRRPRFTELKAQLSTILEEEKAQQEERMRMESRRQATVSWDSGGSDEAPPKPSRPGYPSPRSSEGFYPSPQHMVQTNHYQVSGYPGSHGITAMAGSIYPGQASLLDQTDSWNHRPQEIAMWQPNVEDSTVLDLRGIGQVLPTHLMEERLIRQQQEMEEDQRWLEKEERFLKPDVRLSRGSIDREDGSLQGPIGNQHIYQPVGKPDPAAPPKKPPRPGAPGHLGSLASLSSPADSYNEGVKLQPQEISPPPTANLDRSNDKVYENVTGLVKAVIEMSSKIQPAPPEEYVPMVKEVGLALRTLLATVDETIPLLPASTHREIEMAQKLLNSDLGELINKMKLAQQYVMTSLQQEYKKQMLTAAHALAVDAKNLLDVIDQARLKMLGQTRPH
Data set [7] relates to NCI-H460. The experiment in a line: Cytotoxicity against human H460a cells by MTT assay. It is filed as functional, cell-based. The gist of the method:
as §1
(In general: Formazan colour is commonly taken as a measure of viable cells.)

Data set [8] deals with Vascular endothelial growth factor receptor 2 (Homo sapiens, UniProt P35968). Description: Inhibition of KDR.
Vascular endothelial growth factor receptor 2, sequence (P35968 whole entry): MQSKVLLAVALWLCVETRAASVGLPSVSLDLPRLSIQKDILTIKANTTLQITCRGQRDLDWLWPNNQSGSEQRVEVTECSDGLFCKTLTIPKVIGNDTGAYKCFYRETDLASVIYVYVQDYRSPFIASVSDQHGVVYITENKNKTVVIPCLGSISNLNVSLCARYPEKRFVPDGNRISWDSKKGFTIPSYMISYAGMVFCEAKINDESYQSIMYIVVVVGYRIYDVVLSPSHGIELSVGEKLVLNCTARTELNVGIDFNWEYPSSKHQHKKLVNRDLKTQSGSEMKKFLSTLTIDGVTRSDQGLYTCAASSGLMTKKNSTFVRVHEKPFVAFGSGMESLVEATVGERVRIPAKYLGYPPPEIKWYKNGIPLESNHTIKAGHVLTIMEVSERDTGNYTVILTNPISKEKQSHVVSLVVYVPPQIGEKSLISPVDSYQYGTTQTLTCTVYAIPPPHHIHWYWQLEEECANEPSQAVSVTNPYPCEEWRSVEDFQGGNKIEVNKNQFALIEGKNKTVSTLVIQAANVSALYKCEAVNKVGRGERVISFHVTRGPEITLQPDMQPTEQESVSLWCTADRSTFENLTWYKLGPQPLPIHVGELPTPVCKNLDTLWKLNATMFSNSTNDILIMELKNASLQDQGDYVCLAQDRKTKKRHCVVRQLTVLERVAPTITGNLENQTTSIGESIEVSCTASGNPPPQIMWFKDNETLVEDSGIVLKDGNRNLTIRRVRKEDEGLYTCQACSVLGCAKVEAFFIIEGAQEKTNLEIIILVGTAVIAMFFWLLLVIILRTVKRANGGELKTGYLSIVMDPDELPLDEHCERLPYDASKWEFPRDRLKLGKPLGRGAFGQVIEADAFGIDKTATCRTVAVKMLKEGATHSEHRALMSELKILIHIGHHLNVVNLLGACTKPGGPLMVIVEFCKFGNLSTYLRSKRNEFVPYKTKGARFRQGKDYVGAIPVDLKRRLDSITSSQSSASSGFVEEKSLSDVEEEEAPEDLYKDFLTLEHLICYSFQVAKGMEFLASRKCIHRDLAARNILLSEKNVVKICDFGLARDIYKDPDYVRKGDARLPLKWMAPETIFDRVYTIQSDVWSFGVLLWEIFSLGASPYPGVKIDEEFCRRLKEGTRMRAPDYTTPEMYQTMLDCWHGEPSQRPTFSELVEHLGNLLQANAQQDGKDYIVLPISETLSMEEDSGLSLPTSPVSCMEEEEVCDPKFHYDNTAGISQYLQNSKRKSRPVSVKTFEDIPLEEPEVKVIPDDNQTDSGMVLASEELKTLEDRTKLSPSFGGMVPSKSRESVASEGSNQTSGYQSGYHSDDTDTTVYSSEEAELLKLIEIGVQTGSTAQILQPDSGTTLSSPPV
Data set [9] is described as follows: Inhibition of PDGFR.
The test system of another data set is HCT-116. The experiment in a line: Cytotoxicity against human HCT116 cells by MTT assay. It is filed as functional, cell-based. The gist of the method:
as §1

The next data set concerns MDA-MB-435. The experiment in a line: Cytotoxicity against human MDA-MB-435 cells by MTT assay. It is filed as functional, cell-based. The gist of the method:
as §1

Data set [10] addresses Proto-oncogene tyrosine-protein kinase Src (Homo sapiens, UniProt P12931). Description: Inhibition of Src.
In a further data set the test system is RKO. The experiment in a line: Cytotoxicity against human RKO cells by MTT assay. The class given is functional, cell-based. The procedure, abridged: as §1
For a further data set, the system named is LoVo. Description: Antitumor activity against human LoVo cells xenografted in mouse assessed as inhibition of tumor growth administered as po bid for 20 days. It is filed as functional, organism-based. In general terms: Xenograft models place foreign cells or tissue in a host animal.
Data set [11] deals with SW480. Description: Antitumor activity against human SW480 cells xenografted in mouse assessed as inhibition of tumor growth at 1.56 mg/kg, po bid for 20 days. The note with it: SW480, 480 h. It is filed as functional. The gist of the method: (§2)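 SW480 tumor-bearing nude mice dosed per os by gavage (0.2 ml/animal) twice daily for 20 days at 3.125, 1.56 and 0.78 mg/kg, with vehicle b.i.d. control. Tumor growth was followed over days post-implant and expressed as %T/C and % inhibition, with p values. Body weight change was tracked over the study.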

Data set [12] deals with Mus musculus. Description: Toxicity in human SW480 cells xenografted mouse assessed as mortality at 0.78 to 3.125 mg/kg, po bid for 20 days. The arrangement: dose 0.78-3.125 mg/kg, route oral. The note with it: in vivo, 480 h. The class given is organism-based. The gist of the method:
(§3)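 SW480 tumour-bearing nude mice were dosed by oral gavage (0.2 ml/animal) at 3.125, 1.56 or 0.78 mg/kg b.i.d. for 20 days, against a vehicle b.i.d. group. Animals were watched for drug-related toxicity, with body weight and tumour growth followed over days after tumour cell implant.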

Data set [13] has as its system NCI-H460. The experiment in a line: Antitumor activity against human H460 cells xenografted in mouse assessed as inhibition of tumor growth administered as po bid for 20 days. The class given is functional, organism-based.
The subject of data set [14] is Mus musculus. Description: Toxicity in human SW480 cells xenografted mouse assessed as overt signs at 0.78 to 3.125 mg/kg, po bid for 20 days. It is filed as organism-based. The arrangement: dose 0.78-3.125 mg/kg, route oral. To be noted: in vivo, 480 h. The gist of the method:
as §3

The test system of data set [15] is SW480. Description: Antitumor activity against human SW480 cells xenografted in mouse assessed as inhibition of tumor growth at 3.125 mg/kg, po bid for 20 days. The note with it: SW480, 480 h. The class given is functional. The procedure, abridged:
as §2

The next data set relates to LOX. The experiment in a line: Antitumor activity against human LOX cells xenografted in mouse assessed as inhibition of tumor growth administered as po bid for 20 days. The class given is functional, organism-based.
In another data set the test system is A549. The experiment in a line: Antitumor activity against human A549 cells xenografted in mouse assessed as inhibition of tumor growth administered as po bid for 20 days. It is filed as functional, organism-based.
In data set [16] the test system is Mus musculus. Description: Toxicity in human SW480 cells xenografted mouse assessed as body weight gain at 0.78 to 3.125 mg/kg, po bid for 20 days. The class given is organism-based. The arrangement: dose 0.78-3.125 mg/kg, route oral. The note with it: in vivo, 480 h. The gist of the method:
as §2

For data set [17], the target named is CDK1-cyclin A1 (Homo sapiens). Description: Inhibition of CDK1-cyclin A1.
The target in data set [18] is CDK4-cyclin D1 (Homo sapiens). The experiment in a line: Inhibition of CDK4/Cyclin D1.

Proto-oncogene tyrosine-protein kinase Src, sequence (P12931 2-536 limits assumed): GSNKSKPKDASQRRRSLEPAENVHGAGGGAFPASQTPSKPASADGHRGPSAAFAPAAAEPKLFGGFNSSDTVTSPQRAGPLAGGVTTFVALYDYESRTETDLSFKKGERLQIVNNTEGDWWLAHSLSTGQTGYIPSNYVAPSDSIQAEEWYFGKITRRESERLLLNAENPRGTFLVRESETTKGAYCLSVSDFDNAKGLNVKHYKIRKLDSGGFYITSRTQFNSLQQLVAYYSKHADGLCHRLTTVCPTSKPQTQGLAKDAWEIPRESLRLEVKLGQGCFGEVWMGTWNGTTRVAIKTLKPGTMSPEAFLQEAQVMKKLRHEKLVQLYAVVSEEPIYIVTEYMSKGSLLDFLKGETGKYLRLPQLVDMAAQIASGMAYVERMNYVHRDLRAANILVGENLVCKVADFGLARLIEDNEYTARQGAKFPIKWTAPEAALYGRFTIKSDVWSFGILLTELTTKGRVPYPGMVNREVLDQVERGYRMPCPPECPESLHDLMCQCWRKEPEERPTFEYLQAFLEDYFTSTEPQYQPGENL

Regarding `O=[N+]([O-])c1ccc2c(c1)C(c1ccccc1Cl)=Nc1c(n[nH]c1-c1ccc[nH]1)N2`, the IC50 in data set [1] was 20 nM; in the data set with SW480 [2], 5300 nM.
For the compound `O=[N+]([O-])c1ccc2c(c1)C(c1ccccc1Cl)=Nc1c(n[nH]c1-c1ccccc1)N2`, the IC50 in [1] stood at 210 nM; in the data set with SW480 [2] it was 18000 nM.
Regarding `Cc1[nH]nc2c1N=C(c1ccccc1Cl)c1ccccc1N2`, the half-inhibitory concentration (IC50) was found to be 105 nM in data set [1] and 3800 nM in the data set on SW480 [2].
In the case of `O=[N+]([O-])c1ccc2c(c1)C(c1ccccc1Cl)=Nc1c[nH]nc1N2`, the IC50 is 10000 nM in [3], 70 nM in data set [1], 500 nM in [4] and 6000 nM with SW480 [2].
Take `O=[N+]([O-])c1ccc2c(c1)C(c1ccccc1Cl)=Nc1c(n[nH]c1-c1cccnc1)N2`: the figures for the IC50 (in data set [1]; with SW480 [2]) were 300 nM and 26000 nM, respectively.
Consider `CC(=O)Nc1ccc2c(c1)C(c1ccccc1Cl)=Nc1c[nH]nc1N2`, for which the IC50 in data set [5] was 45 nM; in [1] it was 38 nM; in [6] it was 726 nM; against Focal adhesion kinase 1 it was 180 nM; in the data set on NCI-H460 [7], 550 nM; in data set [8] it was 33 nM. Further, the half-inhibitory concentration (IC50) turned out to be 23 nM in data set [9]; 460 nM with HCT-116; 794 nM with MDA-MB-435; 700 nM with SW480 [2]; 930 nM in [10]; 793 nM with RKO.
Turning to `Cc1[nH]nc2c1N=C(c1ccccc1)c1ccccc1N2`, the figures for the IC50 (in data set [1]; in the data set with SW480 [2]) were 115 nM and 1500 nM, respectively.
For `Cc1[nH]nc2c1N=C(c1ccccc1)c1cc(F)ccc1N2`, in that order: 93 nM and 2200 nM.
With `Cc1[nH]nc2c1N=C(c1ccccc1F)c1ccccc1N2`, the half-maximal inhibitory concentration (IC50) in data set [1] stood at 64 nM; in the data set on SW480 [2], 400 nM.
Compound `NC(=O)c1[nH]nc2c1N=C(c1ccccc1Cl)c1cc([N+](=O)[O-])ccc1N2` gave a concentration for half-maximal inhibition (IC50) in data set [1] of 258 nM.
Turning to `Nc1ccc2c(c1)C(c1ccccc1Cl)=Nc1c[nH]nc1N2`, the inhibition entry in the data set with LoVo, in the data set with NCI-H460 [13], in the data set on LOX and in the data set on A549 was “Active” throughout. In addition, the concentration for half-maximal inhibition (IC50) in data set [5] was 50 nM; in data set [1] it was 88 nM; in data set [6], 989 nM; on Focal adhesion kinase 1, 150 nM; with NCI-H460 [7] it was 1070 nM; in data set [8] it was 34 nM. In addition, the IC50 in data set [9] stood at 15 nM; with HCT-116, 1020 nM; with MDA-MB-435, 950 nM; with SW480 [2], 500 nM; in data set [10] it was 1840 nM; in the data set with RKO it was 310 nM. In addition, in the data set on SW480 [11], the inhibition in vivo at 1.56 mg/kg was determined as 70%. Also, the Activity entry is “Non-toxic” in the data set with Mus musculus [12], “Non-toxic” with Mus musculus [14] and 9% with Mus musculus [16]. The inhibition in vivo at 3.125 mg/kg in the data set on SW480 [15] came out at 93%.
With `Cc1[nH]nc2c1N=C(c1ccccc1F)c1cc(F)ccc1N2`, the 50% inhibitory concentration (IC50) in data set [1] is 40 nM; in the data set with SW480 [2] it was 700 nM.
As for `O=[N+]([O-])c1ccc2c(c1)C(c1ccccc1Cl)=Nc1c(n[nH]c1-c1ccncc1)N2`, the IC50 in data set [1] worked out at 50 nM; with SW480 [2], 12000 nM.
In turn, `O=[N+]([O-])c1ccc2c(c1)C(c1ccccc1Cl)=Nc1c(n[nH]c1C(F)(F)F)N2` gave an IC50 in data set [1] of 232 nM.
For the compound `O=[N+]([O-])c1ccc2c(c1)C(c1ccccc1Cl)=Nc1c(n[nH]c1CO)N2`, the results for the IC50 (in data set [1]; with SW480 [2]) were 238 nM and 240 nM, respectively.
`O=[N+]([O-])c1ccc2c(c1)C(c1ccccc1Cl)=Nc1c(n[nH]c1CCc1ccccc1)N2`: the IC50 was 5000 nM in data set [1] and 15000 nM in the data set on SW480 [2].
Turning to `N#Cc1ccc2c(c1)C(c1ccccc1F)=Nc1c[nH]nc1N2`, the IC50 in data set [5] stood at 67 nM; in data set [17], 139 nM; in [1], 16 nM; in data set [18], 520 nM; in [6], 10900 nM; against Focal adhesion kinase 1, 1200 nM. Further, the half-inhibitory concentration (IC50) in data set [8] turned out to be 39 nM; in data set [9], 51 nM; in the data set with SW480 [2], 110 nM; in data set [10] it was 5400 nM.
Turning to `Cc1[nH]nc2c1N=C(c1ccccc1Cl)c1cc([N+](=O)[O-])ccc1N2`, the half-inhibitory concentration (IC50) in [5] was 100 nM; in data set [1], 35 nM; in data set [6], > 10000 nM; against Focal adhesion kinase 1 it was 6900 nM; in [8] it was 72 nM; in data set [9], 83 nM. In addition, the IC50 in the data set with SW480 [2] is 160 nM; in [10] it was > 60000 nM.
`Nc1n[nH]c2nc(-c3cccs3)cc(C(F)(F)F)c12`: the 50% inhibitory concentration (IC50) in data set [3] is > 30000 nM; in data set [1], 2000 nM; in [4], 10000 nM; in the data set with SW480 [2], 6000 nM.
Regarding `CC(C)c1[nH]nc2c1N=C(c1ccccc1Cl)c1cc([N+](=O)[O-])ccc1N2`, the IC50 in [1] turned out to be 10 nM; in the data set with SW480 [2] it was 640 nM.
